The target of assay [1] is Mu-type opioid receptor (Rattus norvegicus) (UniProt P33535).
The target of a further assay is Mu-type opioid receptor (Cavia porcellus, UniProt P97266). Description: inhibitory concentration for inhibition of electrically induced smooth muscle contractions of GPI (guinea pig ileum) myenteric-plexus-longitudinal muscle strips. The format is functional, tissue-based. The method in brief: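 Longitudinal muscle-myenteric plexus strips from ileum of male guinea pigs (400-600 g), electrically stimulated under standard conditions. IC50 taken as 50% inhibition of twitch, mean ± SEM of 4-6 measurements. Where no IC50 was reached, % inhibition is given at 10^-6 or 10^-5 M (n = 4).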

Assay [2] addresses T1, Delta-type opioid receptor (Rattus norvegicus, UniProt P33533). As to the kind of experiment: Binding affinities against delta 2 opioid receptor of rat brain using [3H]Ile5,6-deltorphin II as radioligand. The method in brief:
(§1)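 Wistar rat brain (minus cerebellum) membranes, 300-500 µg protein, 50 mM Tris-HCl pH 7.4. Displacement of [3H]pClPhe4-DPDPE (0.8 nM, 25 °C, 90 min) or [3H]Ile5,6-deltorphin II (0.5 nM, 35 °C, 45 min). Filtration, scintillation counting. Nonspecific binding defined with 10 µM naloxone. Ki as mean ± SEM of 3-5 runs in duplicate; Hill slopes also fitted.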

Assay [3] is filed under the species Rattus norvegicus. As to the kind of experiment: Stimulation of [35S]GTP-gamma-S, binding at the concentration of 0.1 uM. The class given is functional. An outline of the steps: (§2)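 Rat frontal cortex crude membranes, 10 µg protein, in 50 mM Tris-HCl with 1 mM EGTA, 3 mM MgCl2, 100 mM NaCl. Incubated with 30 µM GDP and 0.05 nM [35S]GTPγS, 1 h at 30 °C. Nonspecific binding taken with 10 µM unlabeled GTPγS. Filtered and counted. Stimulation expressed as % of specific binding, mean ± SEM of three triplicate experiments.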

Assay [4] has as its target T1, Delta-type opioid receptor. Description: Binding affinities against Opioid receptor delta 1 of rat brain using [3H]p-Cl-Phe4-DPDPE as radioligand. An outline of the steps:
as §1

Assay [5] concerns the target Delta-type opioid receptor (Rattus norvegicus) (UniProt P33533).
For assay [6] the target is unchanged. This is another data set of the same source.
The species entered for assay [7] is Rattus norvegicus. Description: Stimulation of [35S]GTP-gamma-S, binding at the concentration of 1 uM. The class given is functional. An outline of the steps: as §2
On the technique in general: Binding of GTPγS marks nucleotide exchange on a G protein.

Assay [8] deals with Mu-type opioid receptor (Rattus norvegicus) (UniProt P33535). The source holds these as a separate data set.
The target in assay [9] is Delta-type opioid receptor (Rattus norvegicus) (UniProt P33533). This is another data set of the same source.

The source of these data is ChEMBL document CHEMBL1133018, “Deltorphin II analogues with 6-hydroxy-2-aminotetralin-2-carboxylic acid in position 1” (J Med Chem, 2000).

Structures are written as SMILES. pIC50, pKi: −log10 of the molar value. *1 amine or outer side, *2 acyl side, *3 side chain or, on linkers, in order; H or OH if unused. Where a SMILES comes first, the peptide text is derived from it. [ ]: non-standard residue; d: D form. X1 = O=C([C@@]1(N[*:1])CCc2cc(O)ccc2C1)[*:2]; X2 = O=C([C@]1(N[*:1])CCc2cc(O)ccc2C1)[*:2]

Delta-type opioid receptor (Rattus norvegicus), sequence (P33533 whole entry): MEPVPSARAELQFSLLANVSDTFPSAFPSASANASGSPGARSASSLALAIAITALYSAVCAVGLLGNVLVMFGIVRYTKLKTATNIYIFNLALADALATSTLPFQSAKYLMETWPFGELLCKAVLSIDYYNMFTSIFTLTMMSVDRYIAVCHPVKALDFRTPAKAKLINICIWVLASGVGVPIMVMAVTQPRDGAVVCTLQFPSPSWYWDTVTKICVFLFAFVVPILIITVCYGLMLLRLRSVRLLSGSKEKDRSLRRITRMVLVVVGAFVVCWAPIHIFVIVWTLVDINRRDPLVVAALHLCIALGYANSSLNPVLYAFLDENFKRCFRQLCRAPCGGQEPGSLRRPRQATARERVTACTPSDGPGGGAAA
T1 sequence (P33533 whole entry): as above
Mu-type opioid receptor (Rattus norvegicus), sequence (P33535 whole entry, looked up): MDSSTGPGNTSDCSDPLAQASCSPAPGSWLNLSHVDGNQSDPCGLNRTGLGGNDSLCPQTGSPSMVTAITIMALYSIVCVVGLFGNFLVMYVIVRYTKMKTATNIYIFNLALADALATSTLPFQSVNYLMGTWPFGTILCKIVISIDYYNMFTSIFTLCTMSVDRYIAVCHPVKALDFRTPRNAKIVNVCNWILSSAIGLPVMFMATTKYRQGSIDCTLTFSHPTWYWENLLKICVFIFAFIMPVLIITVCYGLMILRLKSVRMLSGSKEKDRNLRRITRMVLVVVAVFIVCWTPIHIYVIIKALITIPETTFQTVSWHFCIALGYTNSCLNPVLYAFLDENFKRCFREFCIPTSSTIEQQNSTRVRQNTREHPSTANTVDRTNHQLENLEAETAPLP
Mu-type opioid receptor, sequence (P97266 whole entry): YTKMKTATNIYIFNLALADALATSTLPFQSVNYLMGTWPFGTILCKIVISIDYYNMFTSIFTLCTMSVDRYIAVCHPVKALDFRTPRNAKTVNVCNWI

Turning to `CC[C@H](C)[C@H](NC(=O)[C@H](CCC(=O)O)NC(=O)[C@H](Cc1ccccc1)NC(=O)[C@H](C)NC(=O)[C@@]1(N)CCc2cc(O)ccc2C1)C(=O)N[C@H](C(=O)NCC(N)=O)[C@@H](C)CC` (H-[X1]AFEIIG-NH2), the Hill coefficient (commonly the slope factor of the fitted curve) in assay [1] was -1.01; in [5], -0.34; in assay [6], -0.69. Moreover, at Mu-type opioid receptor, the pIC50 (commonly the negative decadic logarithm of the IC50, by convention in mol/L) was 5.29. Also, the values for the pKi in [2] and in assay [4] were 9.47 and 9.80, respectively. The Stimulation in the assay listed under Rattus norvegicus [3] turned out to be 155%.
`CC[C@H](C)[C@H](NC(=O)[C@H](CCC(=O)O)NC(=O)[C@H](Cc1ccccc1)NC(=O)[C@H](C)NC(=O)[C@]1(N)CCc2cc(O)ccc2C1)C(=O)N[C@H](C(=O)NCC(N)=O)[C@@H](C)CC` (H-[X2]AFEIIG-NH2) gave a negative logarithm of the IC50 (pIC50) on Mu-type opioid receptor of less than 5.00. Further, the pKi (usually the negative decadic logarithm of the Ki, by convention in mol/L) in assay [2] was 9.00; in assay [4], 9.03. The compound also had a Stimulation in the assay listed under Rattus norvegicus [7] of 136.9%. In addition, the Hill coefficient in [8] is -1.09; in [9], -0.42; in [6], -0.5.
